The results in this text go back to ChEMBL document CHEMBL2176911 (J Med Chem, 2012).

Molecules are shown by their SMILES. Active and inactive are the calls of the source. The calls are words filed in the database; no cut-off is given here.

A word on the IC50: it is the concentration that gives 50% inhibition.

For assay [1], the target named is Dual specificity protein kinase CLK3 (Mus musculus) (UniProt O35492). The assay can be described thus: Inhibition of mouse recombinant GST-tagged CLK3 expressed in Escherichia coli using GRSRSRSRSRSR as substrate and [gamma33P]ATP at 10 uM after 30 mins by scintillation counting. In outline:
(§1)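 Radiometric kinase assay with the RS peptide as substrate and 15 μM [γ-33P]ATP.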

For assay [2], the target named is Dual specificity protein kinase CLK1 (Mus musculus) (UniProt P22518). The assay is described as follows: Inhibition of mouse recombinant GST-tagged CLK1 expressed in Escherichia coli using GRSRSRSRSRSR as substrate and [gamma33P]ATP at 10 uM after 30 mins by scintillation counting. Put shortly: as §1
Assay [3] addresses T1, Dual specificity tyrosine-phosphorylation-regulated kinase 2 (Homo sapiens) (UniProt Q92630).
T1 sequence (whole entry): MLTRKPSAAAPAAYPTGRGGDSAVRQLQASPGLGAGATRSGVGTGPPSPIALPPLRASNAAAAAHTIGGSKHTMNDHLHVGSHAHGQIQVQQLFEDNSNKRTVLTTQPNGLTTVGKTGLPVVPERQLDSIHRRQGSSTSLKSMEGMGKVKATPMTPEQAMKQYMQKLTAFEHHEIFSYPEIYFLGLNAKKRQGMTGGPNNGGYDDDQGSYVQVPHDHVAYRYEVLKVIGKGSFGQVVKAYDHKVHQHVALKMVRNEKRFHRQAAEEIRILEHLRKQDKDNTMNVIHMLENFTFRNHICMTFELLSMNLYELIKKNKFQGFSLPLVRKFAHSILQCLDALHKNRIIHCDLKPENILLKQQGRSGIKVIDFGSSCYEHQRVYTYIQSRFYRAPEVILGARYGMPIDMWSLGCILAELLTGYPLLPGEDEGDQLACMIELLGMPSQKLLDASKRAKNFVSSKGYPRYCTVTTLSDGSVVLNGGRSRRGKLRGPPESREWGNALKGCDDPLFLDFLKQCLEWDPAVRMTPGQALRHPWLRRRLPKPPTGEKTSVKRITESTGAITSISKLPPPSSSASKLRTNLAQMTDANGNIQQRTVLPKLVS
The assay is described as follows: Inhibition of human recombinant GST-tagged DYRK2 expressed in Escherichia coli using GRSRSRSRSRSR as substrate and [gamma33P]ATP at 10 uM after 30 mins by scintillation counting.

The target in assay [4] is Dual specificity tyrosine-phosphorylation-regulated kinase 1A (Homo sapiens) (UniProt Q13627). The assay can be described thus: Inhibition of human recombinant GST-tagged DYRK1A expressed in Escherichia coli using GRSRSRSRSRSR as substrate and [gamma33P]ATP at 15 uM after 30 mins by scintillation counting.
Assay [5] concerns the target Dual specificity tyrosine-phosphorylation-regulated kinase 1A (Mus musculus) (UniProt Q61214). The assay is described as follows: Inhibition of DYRK1A in mouse HT22 cells at 10 uM after 4 hrs. Format: cell-based. The note with it: HT-22.
The subject of assay [6] is HT-22. The assay can be described thus: Inhibition of GSK3 in mouse HT22 cells at 10 uM after 4 hrs. Format: cell-based.
In assay [7] the test system is HT-22. The assay can be described thus: Inhibition of GSK3-mediated […] phosphorylation in mouse HT22 cells at 10 uM after 24 hrs by Western blot analysis in presence of MG132. It is filed as cell-based.
Assay [8] relates to HT-22. The assay is described as follows: Neuroprotective activity against glutamate-induced toxicity in mouse HT22 cells after 24 hrs by MTS assay. Format: functional, cell-based. Background: Formazan colour is commonly taken as a measure of viable cells.
Assay [9] can be described thus: Binding affinity to casein kinase 1.
In assay [10] the target is Dual specificity tyrosine-phosphorylation-regulated kinase 1A (Rattus norvegicus) (UniProt Q63470). To be noted: CD Sprague-Dawley, 4.5 to 45 uM.
For assay [11], the target named is Cyclin-dependent kinase 7/ cyclin H (Homo sapiens, UniProt P50613). The assay is described as follows: Inhibition of human recombinant CDK7/cyclin H expressed in insect cell using YSPTSPSYSPTSPSYSPTSPSKKKK as substrate and [gamma33P]ATP after 30 mins by scintillation counting. In outline: (§2)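 Panel of purified kinases (recombinant from several species plus native enzymes), each assayed radiometrically over a range of inhibitor concentrations; IC50 in μM calculated from the dose-response curves.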

Assay [12] concerns the target Mitogen-activated protein kinase 1 (Rattus norvegicus, UniProt P63086). The assay can be described thus: Inhibition of rat recombinant ERK2 using Ets1 as substrate and [gamma33P]ATP as substrate after 30 mins by scintillation counting. In outline:
as §2

Assay [13] concerns the target Dual specificity protein kinase CLK3 (Mus musculus, UniProt O35492). The assay is described as follows: Inhibition of mouse recombinant GST-tagged CLK3 expressed in Escherichia coli using GRSRSRSRSRSR as substrate and [gamma33P]ATP after 30 mins by scintillation counting. In outline: as §2
Assay [14] deals with Dual specificity protein kinase CLK1 (Mus musculus, UniProt P22518). The assay is described as follows: Inhibition of mouse recombinant GST-tagged CLK1 expressed in Escherichia coli using GRSRSRSRSRSR as substrate and [gamma33P]ATP after 30 mins by scintillation counting. In outline: as §2
The target in assay [15] is Dual specificity protein kinase CLK2 (Mus musculus, UniProt O35491). The assay can be described thus: Inhibition of mouse recombinant GST-tagged CLK2 expressed in Escherichia coli using GRSRSRSRSRSR as substrate and [gamma33P]ATP after 30 mins by scintillation counting. Put shortly: as §2
Assay [16] concerns the target T2, Dual specificity tyrosine-phosphorylation-regulated kinase 4 (Homo sapiens, UniProt Q9NR20).
T2 sequence (Q9NR20 whole entry): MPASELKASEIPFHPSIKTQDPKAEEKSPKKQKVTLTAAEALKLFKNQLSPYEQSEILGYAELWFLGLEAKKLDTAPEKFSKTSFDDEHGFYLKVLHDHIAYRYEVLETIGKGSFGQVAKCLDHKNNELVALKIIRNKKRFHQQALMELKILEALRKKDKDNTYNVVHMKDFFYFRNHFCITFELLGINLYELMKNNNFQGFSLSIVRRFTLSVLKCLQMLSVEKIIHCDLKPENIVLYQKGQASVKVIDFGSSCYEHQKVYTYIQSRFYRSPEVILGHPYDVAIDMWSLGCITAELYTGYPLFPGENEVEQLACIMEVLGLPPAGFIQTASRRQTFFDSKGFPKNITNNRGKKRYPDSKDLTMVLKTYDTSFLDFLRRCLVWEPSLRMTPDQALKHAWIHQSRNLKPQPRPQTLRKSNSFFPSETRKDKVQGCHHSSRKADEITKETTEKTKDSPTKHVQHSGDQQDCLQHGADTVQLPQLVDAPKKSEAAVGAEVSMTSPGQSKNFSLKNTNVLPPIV
The assay can be described thus: Inhibition of human recombinant GST-tagged DYRK4 expressed in Escherichia coli using GRSRSRSRSRSR as substrate and [gamma33P]ATP after 30 mins by scintillation counting.

The target in assay [17] is Dual specificity protein kinase CLK1 (Homo sapiens) (UniProt P49759). The assay is described as follows: Binding affinity to CLK1.
The target in assay [18] is Serine/threonine-protein kinase pim-1 (Homo sapiens, UniProt P11309). The assay can be described thus: Inhibition of human recombinant PIM1 expressed in Escherichia coli using histone H1 as substrate and [gamma33P]ATP after 30 mins by scintillation counting.
Assay [19] has as its target Dual specificity protein kinase CLK4 (Mus musculus, UniProt O35493). The assay can be described thus: Inhibition of mouse recombinant GST-tagged CLK4 expressed in Escherichia coli using GRSRSRSRSRSR as substrate and [gamma33P]ATP after 30 mins by scintillation counting.
The nature of assay [20]: Inhibition of Leishmania major recombinant CK1 expressed in Escherichia coli using RRKHAAIGpSAYSITA as substrate and [gamma33P]ATP after 30 mins by scintillation counting. Put shortly:
as §2

Assay [21] in a line: Inhibition of pig […] isolated from brain using RRKHAAIGpSAYSITA as substrate and [gamma33P]ATP after 30 mins by scintillation couting. Details: species or system Sus scrofa. Put shortly:
as §2

The target of assay [22] is Dual specificity protein kinase CLK3 (Homo sapiens, UniProt P49761). The assay can be described thus: Binding affinity to CLK3.
Assay [23] concerns the target Dual specificity protein kinase CLK4 (Homo sapiens, UniProt Q9HAZ1). The assay can be described thus: Binding affinity to CLK4.
In assay [24] the target is Dual specificity tyrosine-phosphorylation-regulated kinase 3 (Homo sapiens, UniProt O43781). The assay is described as follows: Inhibition of human recombinant GST-tagged DYRK3 expressed in Escherichia coli using GRSRSRSRSRSR as substrate and [gamma33P]ATP after 30 mins by scintillation counting.
Assay [25] concerns the target Glycogen synthase kinase-3 (Sus scrofa, UniProt B2LUN4+I6LNT8). The assay is described as follows: Inhibition of pig GSK3alpha/beta isolated from brain using YRRAAVPPSPSLSRHSSPHQ-phosphoS-EDEEE as substrate and [gamma33P]ATP after 30 mins by scintillation counting. In outline:
as §2

Assay [26] can be described thus: Inhibition of starfish CDK1/cyclin B using histone H1 as substrate and [gamma33P]ATP after 30 mins by scintillation counting. Further details: species or system Asteroidea. In outline:
as §2

Assay [27] concerns the target T1, Dual specificity tyrosine-phosphorylation-regulated kinase 2 (Homo sapiens). The assay is described as follows: Binding affinity to DYRK2.
The target in assay [28] is Cyclin-dependent kinase 2/cyclin A (Homo sapiens, UniProt P24941). The assay is described as follows: Inhibition of CDK2/cyclin A using [gamma33P]ATP after 30 mins by scintillation counting. It is filed as protein-complex assay. Put shortly:
as §2

Assay [29] can be described thus: Inhibition of Plasmodium falciparum recombinant GSK3 expressed in Escherichia coli using YRRAAVPPSPSLSRHSSPHQ-phosphoS-EDEEE as substrate and [gamma33P]ATP after 30 mins by scintillation counting. Put shortly:
as §2

The target of another assay is CDK9/cyclin T1 (Homo sapiens, UniProt P50750). The assay can be described thus: Inhibition of human recombinant CDK9/cyclin T expressed in insect cell using YSPTSPSYSPTSPSYSPTSPSKKKK as substrate and [gamma33P]ATP after 30 mins by scintillation counting. Put shortly:
as §2

In assay [30] the target is Casein kinase II (Homo sapiens) (UniProt P67870+P68400+P19784). The assay is described as follows: Inhibition of human recombinant CK2 using RRREDEESDDEE as substrate and [gamma33P]ATP at 10 uM after 30 mins by scintillation counting. Format: protein-complex assay.
The target in assay [31] is Dual specificity tyrosine-phosphorylation-regulated kinase 2 (Homo sapiens, UniProt Q92630). The assay can be described thus: Inhibition of human recombinant GST-tagged DYRK2 expressed in Escherichia coli using GRSRSRSRSRSR as substrate and [gamma33P]ATP after 30 mins by scintillation counting.

Sequence of Dual specificity protein kinase CLK1 (Mus musculus) (P22518 whole entry, looked up): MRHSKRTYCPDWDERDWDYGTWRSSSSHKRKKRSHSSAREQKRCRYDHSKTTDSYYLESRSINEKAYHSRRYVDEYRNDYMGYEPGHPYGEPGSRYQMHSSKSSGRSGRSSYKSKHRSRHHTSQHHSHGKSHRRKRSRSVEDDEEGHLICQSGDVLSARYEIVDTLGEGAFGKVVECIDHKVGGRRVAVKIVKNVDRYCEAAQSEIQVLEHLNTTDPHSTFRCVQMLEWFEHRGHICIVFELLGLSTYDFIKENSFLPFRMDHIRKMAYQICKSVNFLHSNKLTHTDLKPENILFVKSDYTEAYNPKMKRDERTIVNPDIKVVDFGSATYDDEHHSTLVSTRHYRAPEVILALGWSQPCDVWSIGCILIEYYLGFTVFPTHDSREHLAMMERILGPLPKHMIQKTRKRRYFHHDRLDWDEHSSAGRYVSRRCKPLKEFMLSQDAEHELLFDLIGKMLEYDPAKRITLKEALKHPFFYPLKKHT
Sequence of Dual specificity protein kinase CLK3 (Mus musculus) (O35492 whole entry): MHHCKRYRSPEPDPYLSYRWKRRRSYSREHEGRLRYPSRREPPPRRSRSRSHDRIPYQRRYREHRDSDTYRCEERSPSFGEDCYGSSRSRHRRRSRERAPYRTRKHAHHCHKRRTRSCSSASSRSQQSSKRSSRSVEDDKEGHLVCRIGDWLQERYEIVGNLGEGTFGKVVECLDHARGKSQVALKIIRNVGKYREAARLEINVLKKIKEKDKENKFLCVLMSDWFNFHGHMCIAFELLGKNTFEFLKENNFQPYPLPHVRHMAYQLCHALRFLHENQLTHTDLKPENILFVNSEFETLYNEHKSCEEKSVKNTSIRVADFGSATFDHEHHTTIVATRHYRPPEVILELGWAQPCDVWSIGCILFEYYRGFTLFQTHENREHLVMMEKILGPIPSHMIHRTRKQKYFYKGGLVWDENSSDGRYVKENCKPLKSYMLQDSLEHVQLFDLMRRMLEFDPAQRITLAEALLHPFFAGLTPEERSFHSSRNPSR
Sequence of Dual specificity protein kinase CLK1 (P22518 whole entry): as the sequence (P22518 whole entry, looked up) above
Sequence of Dual specificity protein kinase CLK4 (Homo sapiens, UniProt Q9HAZ1) (Q9HAZ1 whole entry, looked up): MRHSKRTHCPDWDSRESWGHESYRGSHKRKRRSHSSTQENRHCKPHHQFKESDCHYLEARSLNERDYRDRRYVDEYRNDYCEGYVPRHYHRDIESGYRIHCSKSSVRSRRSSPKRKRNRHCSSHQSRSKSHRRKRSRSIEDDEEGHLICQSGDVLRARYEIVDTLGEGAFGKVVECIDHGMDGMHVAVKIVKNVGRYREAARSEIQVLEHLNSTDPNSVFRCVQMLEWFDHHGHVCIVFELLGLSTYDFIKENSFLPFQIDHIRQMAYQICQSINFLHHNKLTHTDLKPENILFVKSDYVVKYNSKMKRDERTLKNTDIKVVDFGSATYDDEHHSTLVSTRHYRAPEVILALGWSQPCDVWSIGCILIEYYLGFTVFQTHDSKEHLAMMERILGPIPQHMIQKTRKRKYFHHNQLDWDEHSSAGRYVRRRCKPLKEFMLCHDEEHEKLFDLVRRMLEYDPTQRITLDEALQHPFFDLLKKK
Sequence of Dual specificity protein kinase CLK1 (Homo sapiens) (P49759 whole entry, looked up): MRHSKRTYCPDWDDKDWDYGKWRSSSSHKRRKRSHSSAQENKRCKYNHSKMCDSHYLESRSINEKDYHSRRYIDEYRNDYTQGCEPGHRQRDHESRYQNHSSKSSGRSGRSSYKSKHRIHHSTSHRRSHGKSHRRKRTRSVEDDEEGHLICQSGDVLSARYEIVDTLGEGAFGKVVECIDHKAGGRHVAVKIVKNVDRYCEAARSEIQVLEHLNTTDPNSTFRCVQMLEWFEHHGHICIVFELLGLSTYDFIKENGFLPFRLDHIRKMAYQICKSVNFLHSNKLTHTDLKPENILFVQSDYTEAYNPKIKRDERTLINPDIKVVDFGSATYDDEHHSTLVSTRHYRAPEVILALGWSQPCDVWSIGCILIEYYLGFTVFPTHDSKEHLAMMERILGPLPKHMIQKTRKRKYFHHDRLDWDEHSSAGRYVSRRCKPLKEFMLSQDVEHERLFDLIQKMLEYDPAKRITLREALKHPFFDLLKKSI
Sequence of Dual specificity protein kinase CLK2 (O35491 whole entry): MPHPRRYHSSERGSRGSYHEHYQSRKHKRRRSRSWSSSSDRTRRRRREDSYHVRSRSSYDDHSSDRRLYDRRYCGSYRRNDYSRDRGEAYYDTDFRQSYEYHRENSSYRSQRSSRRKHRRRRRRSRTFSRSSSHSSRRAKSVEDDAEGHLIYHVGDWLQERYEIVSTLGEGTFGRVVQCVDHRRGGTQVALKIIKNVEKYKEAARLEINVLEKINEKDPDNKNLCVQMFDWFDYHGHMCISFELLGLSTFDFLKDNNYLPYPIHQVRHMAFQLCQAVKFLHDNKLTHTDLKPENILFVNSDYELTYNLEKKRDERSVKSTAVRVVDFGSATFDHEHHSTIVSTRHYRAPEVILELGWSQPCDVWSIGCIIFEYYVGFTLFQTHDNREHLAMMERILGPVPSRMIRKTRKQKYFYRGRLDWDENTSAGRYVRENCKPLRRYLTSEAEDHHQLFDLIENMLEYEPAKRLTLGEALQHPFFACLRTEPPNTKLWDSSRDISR
Sequence of Dual specificity protein kinase CLK4 (Mus musculus, UniProt O35493) (O35493 whole entry): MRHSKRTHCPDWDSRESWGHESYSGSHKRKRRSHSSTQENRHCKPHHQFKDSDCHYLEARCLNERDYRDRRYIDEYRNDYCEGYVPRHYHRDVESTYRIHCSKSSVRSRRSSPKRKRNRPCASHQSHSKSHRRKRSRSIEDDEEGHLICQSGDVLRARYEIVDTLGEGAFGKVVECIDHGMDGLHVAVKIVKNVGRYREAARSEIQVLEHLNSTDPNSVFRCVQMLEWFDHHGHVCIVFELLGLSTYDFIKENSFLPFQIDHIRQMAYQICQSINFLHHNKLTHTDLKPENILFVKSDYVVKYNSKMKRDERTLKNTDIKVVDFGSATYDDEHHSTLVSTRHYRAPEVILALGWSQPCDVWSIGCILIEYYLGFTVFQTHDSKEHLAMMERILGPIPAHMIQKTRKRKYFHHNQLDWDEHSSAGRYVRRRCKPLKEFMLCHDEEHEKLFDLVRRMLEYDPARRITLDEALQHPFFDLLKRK
Sequence of Dual specificity protein kinase CLK3 (Mus musculus, UniProt O35492) (O35492 whole entry): as the sequence (O35492 whole entry) above
Sequence of Dual specificity tyrosine-phosphorylation-regulated kinase 3 (O43781 whole entry): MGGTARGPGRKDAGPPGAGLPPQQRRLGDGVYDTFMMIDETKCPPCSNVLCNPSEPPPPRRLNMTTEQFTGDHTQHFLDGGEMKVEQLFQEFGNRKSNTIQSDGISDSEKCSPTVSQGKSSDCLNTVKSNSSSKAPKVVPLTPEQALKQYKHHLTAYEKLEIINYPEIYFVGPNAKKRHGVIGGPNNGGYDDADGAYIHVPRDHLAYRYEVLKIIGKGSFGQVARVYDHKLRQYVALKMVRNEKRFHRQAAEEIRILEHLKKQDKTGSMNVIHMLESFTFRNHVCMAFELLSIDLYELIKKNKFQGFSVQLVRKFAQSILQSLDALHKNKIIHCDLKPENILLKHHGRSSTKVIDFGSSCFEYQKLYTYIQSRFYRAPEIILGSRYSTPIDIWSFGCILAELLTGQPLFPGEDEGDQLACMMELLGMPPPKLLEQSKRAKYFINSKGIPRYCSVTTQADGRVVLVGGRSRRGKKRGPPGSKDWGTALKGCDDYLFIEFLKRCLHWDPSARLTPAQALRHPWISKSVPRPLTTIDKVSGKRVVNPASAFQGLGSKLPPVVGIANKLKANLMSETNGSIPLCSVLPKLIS
Sequence of Mitogen-activated protein kinase 1 (P63086 whole entry): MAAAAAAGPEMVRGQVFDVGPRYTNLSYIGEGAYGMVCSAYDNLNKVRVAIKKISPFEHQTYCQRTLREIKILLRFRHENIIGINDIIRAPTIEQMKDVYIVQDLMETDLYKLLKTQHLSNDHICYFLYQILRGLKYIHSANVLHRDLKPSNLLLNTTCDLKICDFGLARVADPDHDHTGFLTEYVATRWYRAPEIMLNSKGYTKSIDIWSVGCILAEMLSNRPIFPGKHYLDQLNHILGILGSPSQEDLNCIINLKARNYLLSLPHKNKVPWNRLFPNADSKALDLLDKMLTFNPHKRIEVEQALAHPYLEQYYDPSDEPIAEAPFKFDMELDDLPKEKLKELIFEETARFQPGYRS

For the molecule `COc1cc2c(cc1OC)C(=O)C(CC1CCN(Cc3ccccc3)CC1)C2` (stereo unspecified), the inhibition entry in [1], in assay [2], in assay [3] and in assay [4] was “inactive” in each case.
As to `O=C1Cc2c([nH]c3ccc([N+](=O)[O-])cc23)-c2ccccc2N1`, in assay [5], the inhibition result is “inactive”. The inhibition result in the assay with HT-22 [6] and with HT-22 [7] was “Active” each time. In the assay on HT-22 [8], the outcome was Active.
Consider `CC12CC3CC(C)(C1)CC(N)(C3)C2`, for which the inhibition entry in assay [1], in assay [2], in assay [3] and in assay [4] was “inactive” throughout.
Consider `COc1ccc2c(c1)[nH]c1c(C)nccc12` [HARMINE], for which the result in [9], in [17], in assay [22], in [23] and in [27] was Active. In [10], the inhibition result was “Active”. The IC50 in assay [11] was greater than 10000 nM; in assay [12], greater than 30000 nM; in assay [13], greater than 10000 nM; in assay [14], 72 nM; in [15] it was 280 nM; in [16], 9500 nM. For the same molecule, the IC50 in assay [18] is greater than 10000 nM; in assay [19], 50 nM; in assay [20], no less than 10000 nM; in assay [21], 1800 nM; in assay [24], 210 nM; in assay [25] it was 19000 nM. Besides, the IC50 in [26] is 18000 nM; in assay [28], greater than 30000 nM; in [29], greater than 10000 nM; at CDK9/cyclin T1, 720 nM; in assay [31], 120 nM. Also, in assay [30], the inhibition entry is “inactive”.
As for `O=C1Nc2cc(Br)ccc2/C1=C1/N=c2ccccc2=C1NO`, in the assay on HT-22 [7], the inhibition result was “Active”.
Turning to `Nc1ccc(C(=O)Nc2cccc(-c3nc(N4CCOCC4)c4oc5ncccc5c4n3)c2)cn1`, the outcome in the assay on HT-22 [8] was inactive.
With `Nc1c2c(nc3ccccc13)CCCC2`, the inhibition result in assay [1], in assay [2], in assay [3] and in assay [4] was “inactive” each time.
`CCN(C)C(=O)Oc1cccc([C@H](C)N(C)C)c1`: the inhibition entry in [1], in assay [2], in assay [3] and in [4] was “inactive” each time.
Consider `O=C(O)c1ccc2c(c1)nc(Nc1cccc(Cl)c1)c1ccncc12`, for which the result with HT-22 [8] was inactive.
Consider `COc1ccc2c3c1O[C@H]1C[C@@H](O)C=C[C@@]31CCN(C)C2`, for which the inhibition entry in assay [1], in assay [2], in [3] and in [4] was “inactive” in each case.
